HKDC1 activator: activators of human hexokinase HKDC1 | Q2TB90 | recombinant HKDC1, G6PDH/diaphorase resazurin fluorescence; hits give low values | activity change, negative = activation, % at 20 µM | 340,000 tested, 0.056% active;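 active means activation of 40% or more at 20 µM, a change of -40% or lower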
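System: in-house human HKDC1 enzyme, G6PDH and diaphorase coupling enzymes; Quantity: 5 µg/mL HKDC1 final; Buffer or medium: Tris/MgCl2 buffer, pH 8.0; Dosing: single compound dose of 20 µM, 1% DMSO final; Times: 90 min reaction at room temperature, dark; Detection: coupled resazurin-to-resorufin fluorescence, Ex 525/Em 613 nm.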
* marks the source's active call; other numbers are inactive results. The list is a sample of the results.

SMILES	HKDC1 activator
COc1cc2c(cc1OC)-c1cc(NCc3ccccn3)nc(=O)n1CC2	59
Cc1ccc(SC2=C(N(C)C)C(=O)c3ccccc3C2=O)cc1	57
S=C(NCCc1ccc(Cl)cc1)NCc1ccccc1	-63*
CCc1ccc(C2=NNC(=Nc3cccc(S(=O)(=O)N(C)C)c3)SC2)cc1	-177*
CCOP(=O)(c1ccc(N(C)C)cc1)C(O)c1ccc(OC)cc1 (stereo not given)	56
CCCCC(CC)CN=C(N)NC(N)=NCCCCCCN=C(N)NC(N)=NCC(CC)CCCC (stereo not given)	42
Cc1onc(-c2ccccc2)c1C(=O)NNC(=S)NC(=O)c1ccc(Br)cc1	-51*
COc1ccc(OC(=O)N2C/C(=C/c3ccccc3)C(=O)/C(=C\c3ccccc3)C2)cc1	36
Cc1cccc(/C=C/C(=O)c2ccc([N+](=O)[O-])o2)c1	50
CCCCNCCOCCOc1ccccc1-c1ccccc1	-59*
Cc1cccc(N=C2NN=C(c3ccc4c(c3)OCCO4)CS2)c1	-62*
Cc1cc(C)nc(Nc2n[nH]c(-c3ccc(C(C)(C)C)cc3)n2)n1	-51*
O=S(=O)(O)c1ccc(O)c2cc(Nc3ccccc3)ccc12	65
COc1ccc(-n2cccc2/C=C2\C(=N)N3N=C(c4ccco4)SC3=NC2=O)cc1	35
CCc1ccc(S(=O)(=O)/N=C2\C=C(Nc3ccc(C(=O)O)cc3)C(=O)c3ccccc32)cc1	54
COc1ccc(S(=O)(=O)Nc2cc(SCC(=O)O)c(O)c3ccccc23)cc1	57
CC(=O)Oc1cccc2c1C(=O)C1CC=CC(OC(C)=O)C1C2=O (stereo not given)	-45*
Cc1ccccc1/C=C/C(=O)c1ccc([N+](=O)[O-])o1	46
COc1ccc(CN2C(=O)c3cccnc3C2O)cc1 (stereo not given)	41
Cc1ccc(NC2=C/C(=N\S(=O)(=O)c3cccs3)c3ccccc3C2=O)c(C)c1	40
O=C(O)c1cccc(-n2cccc2/C=C2/NC(=O)N(c3ccc(Cl)cc3)C2=O)c1	61
O=C(CSc1nnc(CCCN2C(=O)c3cccc4cccc(c34)C2=O)n1-c1ccccc1)N1CCCCC1	37
CC(NC1=CC(=O)c2cccnc2C1=O)C(O)c1ccccc1 (stereo not given)	46
Cc1[nH]c2ccccc2c1C(C#N)(C#N)C1C(=O)c2ccccc2C1=O	57
Cc1cc2cc(CCNC(=O)c3ccc(S(=O)(=O)N4CCOCC4)cc3)c(=O)[nH]c2cc1C	41
SMILES	HKDC1 activator
Cc1ccc2oc(C(=O)N3CCC(N4CCSCC4)CC3)c(C)c2c1	35
Cn1c(SSc2ccc(-c3cccnc3)n2C)ccc1-c1cccnc1	-341*
COc1ccc(C(=O)c2coc3c2C(=O)C(=O)c2ccccc2-3)cc1	61
COc1ccc2c(c1)c(=O)oc1c(C)c(OCc3cc(C(=O)O)oc3C)ccc12	79
O=C(OCC(=O)N1CCN(C(=O)c2ccco2)CC1)c1cc(-c2ccccc2)nc2ccccc12	37
CC(=O)NC1C(=O)N(CCN2CCOCC2)c2ccc(Br)cc21 (stereo not given)	81
Cc1cc(C(F)F)n2ncc(C(=O)NCCc3ccc(Cl)cc3)c2n1	39
O=C(C1=C(O)C(=O)N(c2nc3ccc(Cl)cc3s2)C1c1ccco1)c1ccco1 (stereo not given)	36
O=C(CCNC(=O)c1ccc([N+](=O)[O-])cc1)NCCC1=CCCCC1	35
CCOC(=O)c1ccc(N=C2C(=S)N(c3ccc(C(=O)OCC)cc3)C(=N)N2/N=C/c2ccccc2)cc1	-136*
COc1cc(/C=C2\SC(c3ccccc3)=NC2=O)cc(Cl)c1O	49
Cc1cc(C)c2c(=O)[nH]cnc2n1	64
CC1=C(SCc2ccccc2)C(=O)c2ccccc2C1=O	44
O=C(/C=C/c1cccc([N+](=O)[O-])c1)c1ccc([N+](=O)[O-])o1	55
CC1=NOC(=O)/C1=C\c1ccc(-c2ccc(Br)cc2)o1	42
O=C(CNC(=O)/C=C/c1ccco1)N=Nc1c(O)[nH]c2ccccc12	51
C=CC(=O)N1C/C(=C/c2ccc(Cl)cc2)C(=O)/C(=C\c2ccc(Cl)cc2)C1	45
O=C(O)C(Cc1ccccc1)N1C(=O)/C(=C/C=C/c2ccco2)SC1=S (stereo not given)	37
O=C(O)c1ccccc1-c1ccc(/C=c2\sc3nc4cc(Br)cnc4n3c2=O)o1	68
Cc1ccc(C2=NNC(=Nc3ccc(F)cc3)SC2)cc1	-70*
CN(C)CC1CCC/C(=C\c2ccc(OC(=O)c3ccc(Cl)cc3)cc2)C1=O (stereo not given)	37
O=C(Nc1ccc(F)cc1)C(=O)c1c(O)[nH]c2ccc([N+](=O)[O-])cc12	42
CC(C)C(C(=O)O)N1C(=O)/C(=C/C=C/c2ccco2)SC1=S (stereo not given)	51
COc1cccc(CC(Cc2nc3ccccc3[nH]2)c2nc3ccccc3[nH]2)c1 (stereo not given)	50
COc1ccc(Oc2cc(C)nc(Cl)n2)nn1	-78*
SMILES	HKDC1 activator
O=S(=O)(Nc1cc(Sc2ncn[nH]2)c(O)c2ccccc12)c1ccccc1	55
CC(=O)NC1C(=O)N(CCN2CCOCC2)c2ccc(C)cc21 (stereo not given)	86
CCc1nc2sc3c(=O)[nH]cnc3c2c2c1CSC(C)(C)C2	37
COc1ccc(-n2c(C)cc(C(=O)CCl)c2C)cc1	35
CCOC(=O)c1c(C)[nH]c(C2=NNC(=Nc3ccccc3OC)SC2)c1C	-165*
CCN(CC)Cc1cc(O)c(CN(CC)CC)cc1O	47
Cc1cc(O)c(C=O)c2c1C(=O)Oc1c(CO)c(O)c3c(c1O2)C(O)OC3=O (stereo not given)	37
O=C(O)COc1ccc(/C=N/NC(=O)c2ccc(-c3csc(Nc4ccc(Cl)cc4)n3)cc2)cc1	76
O=C1C(O)=CC(=C(c2ccccc2)c2ccccc2)c2ccccc21	78
Cc1cc(C)c2c(=N)c3ccccc3n(CCCCCCCCn3c4ccccc4c(=N)c4c(C)cc(C)nc43)c2n1	74
O=C(/C=C/Sc1ccccc1)c1ccccc1	36
COc1cc(N(C)C)ccc1C=c1c2ccccc2n2c1cc(-c1ccccc1)[n+]2C	41
Cc1nc2sc3c(NCc4ccco4)ncnc3c2c2c1COC(C)(C)C2	35
COCCN1C=C2C(=O)C(C)(OC(=O)CCC(=O)OC)C(=O)C(Br)=C2C=C1c1ccc(OC)cc1 (stereo not given)	38
Fc1ccc(N=C2NN=C(c3cc(F)ccc3F)CS2)cc1	-218*
Cc1c(C(=O)Oc2ccc(-c3cnc4ccccc4n3)cc2)cccc1[N+](=O)[O-]	-89*
CNc1sc(C(=O)c2ccc(F)cc2)c(N)c1-c1nc2ccccc2s1	-45*
CCn1c2ccccc2c2nc3cc(S(=O)(=O)N4CCOCC4)ccc3nc21	-61*
CC(=O)NC1C(=O)N(CCN2CCOCC2)c2ccc(Cl)cc21 (stereo not given)	82
Nn1cnnc1N/N=C/c1cc(Br)cc(Br)c1O	-52*
CCOC(=O)c1c(C)[nH]c(C2=NNC(=Nc3ccccc3)SC2)c1C	-306*
Cc1cccc2c(N=NC(=O)c3ccc(NS(=O)(=O)c4cccs4)cc3)c(O)[nH]c12	36
CCOC(=O)c1ccc(NC(=O)CSc2ccc(-c3ccccn3)nn2)cc1	37
CC(C)(C)N=C1NN=C(c2ccc(S(=O)(=O)N3CCCCC3)cc2)CS1	-67*
O=C(O)c1ccc(NC2=C(Cl)C(=O)c3ccccc3C2=O)cc1	-131*
COc1ccc(S(=O)(=O)Nc2ccc(O)c3ccccc23)cc1	46
COC1=C(C)C(=O)C2=C(C1=O)C1C3CC4=C(C(=O)C(OC)=C(C)C4=O)C(CNC(=O)C(C)=O)N3C(C#N)C(C2)N1C (stereo not given)	60

Bioassay records from PubChem.
